Laboratory results taken from ChEMBL document CHEMBL3243964, “Biomolecules bearing the S- or SeAsMe2 function: amino acid and steroid derivatives” (J Med Chem, 1979).
The source made the active and inactive calls. The rule behind the calls is not given here.

How the values were obtained:
[1] = species on record: Mus musculus; assay: Toxicity in mouse allografted with mouse L1210 cells; format: organism-based
[2] = system: L1210; assay: Carcinostatic activity against mouse L1210 cells allografted in mouse assessed as increase in survival at 50 mg/kg relative to control; format: functional
[3] = system: L1210; assay: Carcinostatic activity against mouse L1210 cells allografted in mouse assessed as increase in life span at 100 mg/kg relative to control; format: functional
Summary of the method: (§1)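 Mice bearing L1210 lymphoid leukemia, tested externally. Read-out is percent increased life span (ILS) of treated versus control animals at the dose shown in mg/kg.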

[4] = system: Staphylococcus aureus; assay: Bacteriostatic activity against Staphylococcus aureus 209 cultured in nutrient broth; format: functional, organism-based
Summary of the method: (§2)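 Bacteria grown in nutrient broth with the compound. Read-out is inhibition of growth, with total inhibition scored. Gram-negative (K. pneumoniae) and Gram-positive strains were tested.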

[5] = system: Staphylococcus aureus; assay: Bacteriostatic activity against Staphylococcus aureus 209; format: functional
[6] = system: L1210; assay: Carcinostatic activity against mouse L1210 cells allografted in mouse assessed as increase in life span at 500 mg/kg relative to control; format: functional; summary of the method: as §1
[7] = system: Klebsiella pneumoniae; assay: Bacteriostatic activity against Klebsiella pneumoniae; format: functional, organism-based; summary of the method: as §2
[8] = system: L1210; assay: Carcinostatic activity against mouse L1210 cells allografted in mouse assessed as increase in survival at 100 mg/kg relative to control; format: functional

SMILES | Activity [1] [mg/kg] | T/C [2] [%] | Activity [3] [%] | growth inhibition (GI) [4] | inhibition zone (IZ) [5] [mm] | Activity [6] [%] | Activity [7] | T/C [8] [%]
C[As](C)SCC[C@@H](CCCCC(=O)O)S[As](C)C | 100 | 128 | 33 |  |  |  |  | 
C[As](C)SC[C@H](NC(=O)CC[C@H](N)C(=O)O)C(=O)NCC(=O)O [DARINAPARSIN] | 400 |  |  | Active | 20 | 33 | Active | 164
C[As](C)SCC[C@H](NC(=O)[C@@H](N)CCS[As](C)C)C(=O)O | > 200 |  |  |  |  |  |  | 144
C[As](C)SCC(N)C(=O)O (racemic) | 200 | 110 |  | Active | 15 |  |  | 
